ChEMBL document CHEMBL3124852, “Synthesis and evaluation of (-)-Massoialactone and analogues as potential anticancer and anti-inflammatory agents” (Eur J Med Chem, 2014)
≈ marks a conversion by molar mass, not a printed value.

Experiments:
[1] = test system: MCF7; assay: Cytotoxicity against human MCF7 cells after 72 hrs by MTT assay; format: functional, cell-based; settings: MCF7, 72 h
[2] = test system: HT-29; assay: Cytotoxicity against human HT-29 cells after 72 hrs by MTT assay; format: functional, cell-based; settings: HT-29, 72 h
Method in brief: (§1)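 Tumour cells plated at 10⁵ cells/mL (adherent) or 3 × 10⁵ cells/mL (leukaemias) in medium with fetal bovine serum, 2 mM glutamine, penicillin/streptomycin, 37 °C, 5% CO₂. Compounds ([…], 0.1% DMSO) added for 72 h; MTT (5 mg/mL stock) added at 69 h, formazan dissolved in DMSO after 3 h, read at 595 nm. IC50 with 95% CI from nonlinear regression, two experiments.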

[3] = test system: NCI-H292; assay: Cytotoxicity against human NCI-H292 cells after 72 hrs by MTT assay; format: functional, cell-based; settings: NCI-H292, 72 h; method in brief: as §1
[4] = Antiinflammatory activity in Balb/c mouse peritoneal macrophages assessed as reduction in LPS-induced TNF-alpha production at 3.1 ug/ml after 24 hrs by ELISA relative to control; format: functional, Peritoneal macrophage cell
Method in brief: (§2)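 Thioglycollate-elicited (2.5 mL 3%, i.p., 72 h) peritoneal cells from Balb/c mice, viability checked by trypan blue, cultured at 5 × 10⁶ cells/mL in RPMI-1640 + 10% FBS; non-adherent cells removed after 2 h at 37 °C, 5% CO₂. Adherent macrophages treated with compound plus LPS (1 µg/mL) 24 h; supernatant collected. Mean ± SD of three independent experiments; ANOVA with Newman-Keuls versus medium-only cells.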

[5] = Cytotoxicity against LPS-stimulated Balb/c mouse peritoneal macrophages assessed as cell viability at 6.2 ug/ml after 24 hrs by MTT assay relative to control; format: cell-based, Peritoneal macrophage cell; settings: read-out: Activity
Method in brief: (§3)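 Adherent thioglycollate-elicited Balb/c peritoneal macrophages exposed 24 h to compound (3.1–25.0 µg/mL) and/or LPS (1 µg/mL), then MTT (5 mg/mL stock) added for 4 h; formazan dissolved in DMSO, absorbance 550 nm. Cell death % = (1 − A_test/A_control) × 100. Quadruplicate wells, three independent experiments; mean ± SD.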

[6] = test system: HL-60; assay: Cytotoxicity against human HL60 cells after 72 hrs by MTT assay; format: functional, cell-based; settings: HL-60, 72 h; method in brief: as §1
[7] = Cytotoxicity against LPS-stimulated Balb/c mouse peritoneal macrophages assessed as cell viability at 25 ug/ml after 24 hrs by MTT assay relative to control; format: cell-based, Peritoneal macrophage cell; settings: read-out: Activity; method in brief: as §3
[8] = Antiinflammatory activity in Balb/c mouse peritoneal macrophages assessed as reduction in LPS-induced nitric oxide production at 3.1 ug/ml after 24 hrs by Griess method relative to control; format: functional, Peritoneal macrophage cell; method in brief: as §2
[9] = Cytotoxicity against LPS-stimulated Balb/c mouse peritoneal macrophages assessed as cell viability after 24 hrs by MTT assay; format: cell-based; settings: peritoneal macrophage cell; method in brief: as §3
[10] = Cytotoxicity against LPS-stimulated Balb/c mouse peritoneal macrophages assessed as cell viability at 3.1 ug/ml after 24 hrs by MTT assay relative to control; format: cell-based, Peritoneal macrophage cell; settings: read-out: Activity; method in brief: as §3
[11] = test system: K562; assay: Cytotoxicity against human K562 cells after 72 hrs by MTT assay; format: functional, cell-based; settings: K562, 72 h; method in brief: as §1
[12] = Cytotoxicity against LPS-stimulated Balb/c mouse peritoneal macrophages assessed as cell viability at 12.5 ug/ml after 24 hrs by MTT assay relative to control; format: cell-based, Peritoneal macrophage cell; settings: read-out: Activity; method in brief: as §3

Structure (SMILES) | IC50 [1] [mg/L] | IC50 [2] [mg/L] | IC50 [3] [mg/L] | Activity [4] [pg/mL] | viability at 24 h, 6.2 ug/ml [5] [%] | IC50 [6] [mg/L] | viability at 24 h, 25 ug/ml [7] [%] | Activity [8] [µM] | Activity [9] | viability at 24 h, 3.1 ug/ml [10] [%] | IC50 [11] [mg/L] | viability at 24 h, 12.5 ug/ml [12] [%]
CCC1CC=CC(=O)O1 (configuration not stated) | > 100 | > 100 | > 100 | – | – | – | – | – | – | – | – | –
O=C1C=CCC(COc2ccccc2)O1 (configuration not stated) | 22.5 (≈ 110 µM) | 4.4 (≈ 21.5 µM) | 0.8 (≈ 3.92 µM) | 112.4 | 47.3 | 5.4 (≈ 26.4 µM) | 0 | 5.2 | Dose-dependent effect | 93 | 2.9 (≈ 14.2 µM) | 0
CCCCC[C@@H]1CC=CC(=O)O1 | 60 (≈ 357 µM) | 22.6 (≈ 134 µM) | 11.3 (≈ 67.2 µM) | – | – | 16 (≈ 95.1 µM) | – | – | – | – | 20.2 (≈ 120 µM) | –
C=CCCC1CC=CC(=O)O1 (configuration not stated) | > 100 | > 100 | > 100 | – | 45.4 | – | 2.5 | – | Dose-dependent effect | 57 | – | 19.7
COc1cccc2c1C(=O)c1c(O)c3c(c(O)c1C2=O)C[C@@](O)(C(=O)CO)C[C@@H]3O[C@H]1C[C@H](N)[C@H](O)[C@H](C)O1 [DOXORUBICIN] | – | – | 0.02 (≈ 0.0368 µM) | – | – | – | – | – | – | – | 0.26 (≈ 0.478 µM) | –
O=C1C=CCC(c2ccccc2)O1 (configuration not stated) | 22.9 (≈ 131 µM) | 10.9 (≈ 62.6 µM) | 9.1 (≈ 52.2 µM) | – | 30.9 | 13.2 (≈ 75.8 µM) | 7.4 | – | Dose-dependent effect | 34.5 | 8.9 (≈ 51.1 µM) | 1
C=CCOCC1CC=CC(=O)O1 (configuration not stated) | 44.6 (≈ 265 µM) | 18.4 (≈ 109 µM) | 16.6 (≈ 98.7 µM) | 210 | 77.2 | 25.5 (≈ 152 µM) | 7.7 | 2.7 | Dose-dependent effect | 100 | 50 (≈ 297 µM) | 51.1
